Here are results for 21 molecules from ChEMBL document CHEMBL3734725, “Design, synthesis and preliminary biological studies of pyrrolidine derivatives as Mcl-1 inhibitors” (Bioorg Med Chem, 2015).

The target of experiment [1] is Induced myeloid leukemia cell differentiation protein Mcl-1 (Homo sapiens, UniProt Q07820). The experiment in a line: Competitive binding affinity to Mcl-1 (unknown origin) using 5-FAM-Bid-BH3 peptide preincubated for 30 mins before 5-FAM-Bid-BH3 peptide addition and measured 20 mins after 5-FAM-Bid-BH3 peptide addition by fluorescence polarization assay. The gist of the method:
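Mcl-1 preincubated 30 min at room temperature with compound in PBS (pH 7.3; 140 mM NaCl, 2.7 mM KCl, 1.8 mM KH₂PO₄). IC50 fitted, Ki calculated; three separate experiments.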
A general note: In fluorescence polarisation assays a small probe gives low polarisation when free and higher when bound to something large.

The test system of a further experiment is K562. The experiment in a line: Antiproliferative activity against human K562 cells after 48 hrs by MTT assay. It is filed as functional, cell-based. Particulars: K562, 48 h. The procedure, abridged:
(§1)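 Cells grown in RPMI1640 with 10% fetal bovine serum at 37 °C, 5% CO₂. Log-phase cells seeded at 5000 per well and incubated 12 h, then exposed to a range of compound concentrations for 48 h. MTT (5 mg/mL) added for 4 h, medium removed, formazan dissolved in DMSO, absorbance read. IC50 reported.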
(In general: Tetrazolium dyes change colour on reduction, which living cells bring about.)

The target in experiment [2] is Apoptosis regulator Bcl-2 (Homo sapiens, UniProt P10415). The experiment in a line: Competitive binding affinity to Bcl-2 (unknown origin) using 5-FAM-Bid-BH3 peptide preincubated for 30 mins before 5-FAM-Bid-BH3 peptide addition and measured 20 mins after 5-FAM-Bid-BH3 peptide addition by fluorescence polarization assay. The procedure, abridged:
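Same FP competition with FAM-Bid-BH3 peptide at 10 nM final in PBS pH 7.3. Protein and compound preincubated 30 min at room temperature. IC50 fitted, then converted to Ki.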

Experiment [3] in a line: Antiproliferative activity against human PC3 cells after 48 hrs by MTT assay. It is filed as functional, cell-based. As to conditions: PC-3, 48 h. The gist of the method: as §1
The test system of the next experiment is MDA-MB-231. Nature of the experiment: Antiproliferative activity against human MDA-MB-231 cells after 48 hrs by MTT assay. The format is functional, cell-based. Particulars: MDA-MB-231, 48 h. The gist of the method:
as §1

A further experiment concerns the target Bcl-2-like protein 1 (Homo sapiens, UniProt Q07817). The experiment in a line: Competitive binding affinity to Bcl-XL (unknown origin) using 5-FAM-Bid-BH3 peptide preincubated for 30 mins before 5-FAM-Bid-BH3 peptide addition and measured 20 mins after 5-FAM-Bid-BH3 peptide addition by fluorescence polarization assayy. The procedure, abridged: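 Same FP competition with FAM-Bid-BH3 peptide at 10 nM final in PBS pH 7.3. Protein and compound preincubated 30 min at room temperature. Final Bcl-2 376 nM, final Bcl-XL 170 nM. Polarization read at ex 485/em 535 nm in triplicate. IC50 fitted, then converted to Ki.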

Bounds are passed on as bounds.

Chain of Apoptosis regulator Bcl-2 (P10415 whole entry): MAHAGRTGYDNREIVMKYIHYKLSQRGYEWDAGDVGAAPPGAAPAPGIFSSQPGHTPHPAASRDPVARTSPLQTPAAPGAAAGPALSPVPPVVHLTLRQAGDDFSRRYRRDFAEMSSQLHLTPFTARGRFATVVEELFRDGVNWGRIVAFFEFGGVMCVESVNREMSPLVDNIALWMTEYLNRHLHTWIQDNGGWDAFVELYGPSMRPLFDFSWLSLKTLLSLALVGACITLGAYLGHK
Chain of Bcl-2-like protein 1 (Q07817 whole entry): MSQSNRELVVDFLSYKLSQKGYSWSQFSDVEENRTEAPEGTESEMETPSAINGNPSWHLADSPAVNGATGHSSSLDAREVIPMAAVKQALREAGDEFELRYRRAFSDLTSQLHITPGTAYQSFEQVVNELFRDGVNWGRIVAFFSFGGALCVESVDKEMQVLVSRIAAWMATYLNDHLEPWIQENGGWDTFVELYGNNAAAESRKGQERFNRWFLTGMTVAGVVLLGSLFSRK
Chain of Induced myeloid leukemia cell differentiation protein Mcl-1 (Q07820 whole entry): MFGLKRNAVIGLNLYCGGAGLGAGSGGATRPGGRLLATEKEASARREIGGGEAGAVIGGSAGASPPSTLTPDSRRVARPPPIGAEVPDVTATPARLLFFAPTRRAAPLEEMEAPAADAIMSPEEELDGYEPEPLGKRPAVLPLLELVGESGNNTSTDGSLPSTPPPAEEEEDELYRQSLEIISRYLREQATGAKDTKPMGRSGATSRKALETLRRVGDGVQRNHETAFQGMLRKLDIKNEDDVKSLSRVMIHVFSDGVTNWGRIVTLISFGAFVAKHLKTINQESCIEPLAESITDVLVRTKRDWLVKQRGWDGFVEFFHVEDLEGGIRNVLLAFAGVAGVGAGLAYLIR

With `CC(C)[C@H](NC(=O)[C@@H]1C[C@H](Oc2ccc(-c3ccccc3)cc2)CN1C(=O)OC(C)(C)C)C(=O)O`, the Ki in experiment [1] was greater than 10 µM.

Regarding `Cc1ccc(-c2ccc(O[C@H]3C[C@@H](C(=O)N[C@@H](Cc4ccccc4)C(=O)NS(=O)(=O)c4ccc(C)cc4)N(C(=O)OC(C)(C)C)C3)cc2)cc1`, the affinity in experiment [1] corresponds to a Ki of 1.9 µM.

`Cc1ccc(-c2ccc(O[C@H]3C[C@@H](C(=O)N[C@@H](Cc4ccccc4)C(=O)NS(=O)(=O)c4ccc(Cl)c([N+](=O)[O-])c4)N(C(=O)OC(C)(C)C)C3)cc2)cc1`: the values for the 50% inhibitory concentration (IC50) (in the experiment with K562; in experiment [3]; in the experiment on MDA-MB-231) were 22.4 µM, 13.5 µM and 15.4 µM, respectively. In addition, the values for the Ki (in experiment [2]; at Bcl-2-like protein 1) were 4600 nM and 8700 nM, respectively.

For the molecule `CC(C)(C)OC(=O)N1C[C@@H](Oc2ccc(-c3ccccc3)cc2)C[C@H]1C(=O)N[C@@H](Cc1ccc(Br)cc1)C(=O)NS(=O)(=O)c1ccc(Cl)c([N+](=O)[O-])c1`, the figures for the IC50 (with K562; in experiment [3]; with MDA-MB-231) were 23 µM, 10.7 µM and 13.6 µM, respectively. For the same molecule, the figures for the inhibition constant Ki (in experiment [2]; on Bcl-2-like protein 1) were 930 nM and 2200 nM, respectively.

`CC(C)(C)OC(=O)N1C[C@@H](Oc2ccc(Br)cc2)C[C@H]1C(=O)N[C@@H](Cc1ccccc1)C(=O)O` gave an inhibition constant Ki in experiment [1] greater than 10 µM.

`CC(C)[C@H](NC(=O)[C@@H]1C[C@H](Oc2ccc(Br)cc2)CN1C(=O)OC(C)(C)C)C(=O)O` displayed a Ki in experiment [1] greater than 10 µM.

As for `CC(C)C[C@H](NC(=O)[C@@H]1C[C@H](Oc2ccc(-c3ccccc3)cc2)CN1C(=O)OC(C)(C)C)C(=O)O`, in experiment [1], the inhibitory constant (Ki) was greater than 10 µM.

The molecule `CC(C)(C)OC(=O)N1C[C@@H](Oc2ccc(-c3ccccc3)cc2)C[C@H]1C(=O)N[C@@H](Cc1ccc(Br)cc1)C(=O)NS(=O)(=O)c1ccccc1` displayed a Ki in experiment [1] of 1.2 µM.

`Cc1ccc(-c2ccc(O[C@H]3C[C@@H](C(=O)N[C@@H](Cc4ccccc4)C(=O)NS(=O)(=O)c4ccccc4)N(C(=O)OC(C)(C)C)C3)cc2)cc1` had an inhibition constant Ki in experiment [1] of 1.6 µM.

Take `Cc1ccc(S(=O)(=O)NC(=O)[C@H](Cc2ccc(Br)cc2)NC(=O)[C@@H]2C[C@H](Oc3ccc(-c4ccccc4)cc3)CN2C(=O)OC(C)(C)C)cc1`: the inhibition constant (Ki) in experiment [1] came to 0.99 µM.

In experiment [1], `CC(C)(C)OC(=O)N1C[C@@H](Oc2ccc(-c3ccccc3)cc2)C[C@H]1C(=O)N[C@@H](Cc1c[nH]c2ccccc12)C(=O)NS(=O)(=O)c1ccccc1` gave an inhibitory constant (Ki) of 3.2 µM. Compared with the last molecule, the Ki is about 3.2-fold higher.

For the molecule `CC(C)(C)OC(=O)N1C[C@@H](Oc2ccc(-c3ccccc3)cc2)C[C@H]1C(=O)N[C@H](C(=O)O)c1ccccc1`, in experiment [1], the inhibitory constant (Ki) is greater than 10 µM.

On to `CC(C)(C)OC(=O)N1C[C@@H](Oc2ccc(-c3ccccc3)cc2)C[C@H]1C(=O)NCC(=O)O`, for which the Ki in experiment [1] is greater than 10 µM.

In experiment [1], `Cc1ccc(S(=O)(=O)NC(=O)[C@H](Cc2ccccc2)NC(=O)[C@@H]2C[C@H](Oc3ccc(-c4ccccc4)cc3)CN2C(=O)OC(C)(C)C)cc1` came in with an inhibition constant (Ki) of 3.3 µM.

`CC(C)(C)OC(=O)N1C[C@@H](Oc2ccc(-c3ccccc3)cc2)C[C@H]1C(=O)N[C@@H](Cc1ccccc1)C(=O)O` yielded a Ki in experiment [1] of 8.4 µM.

`CC(C)(C)OC(=O)N1C[C@@H](Oc2ccc(Br)cc2)C[C@H]1C(=O)N[C@H](C(=O)O)c1ccccc1` showed a Ki in experiment [1] greater than 10 µM.

In turn, `CC(C)(C)OC(=O)N1C[C@@H](Oc2ccc(Br)cc2)C[C@H]1C(=O)NCC(=O)O` registered an inhibition constant Ki in experiment [1] greater than 10 µM.

For `Cc1ccc(-c2ccc(O[C@H]3C[C@@H](C(=O)N[C@@H](Cc4ccc(Br)cc4)C(=O)NS(=O)(=O)c4ccc(Cl)c([N+](=O)[O-])c4)N(C(=O)OC(C)(C)C)C3)cc2)cc1`, the IC50 with K562 is 22.1 µM; in experiment [3] it was 13.8 µM; in the experiment on MDA-MB-231 it was 14.9 µM. For the same molecule, the inhibitory constant (Ki) amounted to 550 nM in experiment [2] and 1200 nM at Bcl-2-like protein 1.

Regarding `CC(C)C[C@H](NC(=O)[C@@H]1C[C@H](Oc2ccc(Br)cc2)CN1C(=O)OC(C)(C)C)C(=O)O`, in experiment [1], the Ki was greater than 10 µM.

As for `CC(C)(C)OC(=O)N1C[C@@H](Oc2ccc(-c3ccc(Cl)cc3)cc2)C[C@H]1C(=O)N[C@@H](Cc1ccc(Br)cc1)C(=O)NS(=O)(=O)c1ccc(Cl)c([N+](=O)[O-])c1`, the half-maximal inhibitory concentration (IC50) turned out to be 21.9 µM in the experiment with K562, 11.2 µM in experiment [3] and 15.8 µM in the experiment with MDA-MB-231. The Ki stood at 830 nM in experiment [2] and 2100 nM at Bcl-2-like protein 1.

For the molecule `Cc1cc2c(C(C)C)c(O)c(O)c(C=O)c2c(O)c1-c1c(C)cc2c(C(C)C)c(O)c(O)c(C=O)c2c1O` [GOSSYPOL], the IC50 was determined as 5.91 µM in the experiment on K562, 5.78 µM in experiment [3] and 9.42 µM in the experiment with MDA-MB-231. Also, the inhibition constant (Ki) in experiment [1] was determined as 0.39 µM; at Bcl-2-like protein 1 it was 770 nM.

One may read the Ki as the dissociation constant of the complex between target and ligand, obtained from inhibition or displacement. A high value points to weaker binding. A word on the IC50: it is the concentration at which inhibition is half-maximal. A higher IC50 goes with lower potency.
